Data on 20 compounds can be found in ChEMBL document CHEMBL1137430, “Incorporation of an intramolecular hydrogen-bonding motif in the side chain of 4-aminoquinolines enhances activity against drug-resistant P. falciparum” (J Med Chem, 2006).

For test [1], the system named is Plasmodium falciparum. Briefly: Antimalarial activity against multidrug-resistant Plasmodium falciparum W2. The test is classed as functional, organism-based. In a few lines:
(§1)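 P. falciparum blood-stage cultures at 37 °C under 5% CO2, 5% O2. Samples taken 72 h after drug addition, fixed in 2% paraformaldehyde about 1 h, then stained with 50 nM YOYO-1 in PBS for 24 h in the dark at 4 °C. Percent parasitized RBCs read by flow cytometry against no-drug cultures. Doses 0.1–200 nM in triplicate. IC50 from a variable-slope sigmoidal fit.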

The test system of test [2] is Plasmodium falciparum. Briefly: Antimalarial activity against chloroquine-sensitive Plasmodium falciparum 3D7. Format: functional, organism-based. In short, it runs like this: as §1

Regarding `CCCN(CCCNc1ccnc2cc(C)ccc12)Cc1cc([N+](=O)[O-])ccc1O`, the IC50 (usually the concentration that inhibits the measured activity by half) in the test with Plasmodium falciparum [1] stood at 126 nM; in the test with Plasmodium falciparum [2], 38.8 nM.

Take `CCCN(CCCCNc1ccnc2cc(Cl)ccc12)Cc1cc(O)ccc1O`: the IC50 in the test on Plasmodium falciparum [1] amounted to 8.9 nM; with Plasmodium falciparum [2] it was 2.2 nM.

As for `CCCN(CCCCNc1ccnc2cc(Cl)ccc12)Cc1cc(F)ccc1OC`, the IC50 is 4.9 nM with Plasmodium falciparum [1] and 1.9 nM with Plasmodium falciparum [2].

As to `CCCN(CCCCNc1ccnc2cc(Cl)ccc12)Cc1cc(OC)ccc1O`, the results for the 50% inhibitory concentration (IC50) with Plasmodium falciparum [1] and in the test with Plasmodium falciparum [2] were 27.5 nM and 6.8 nM, respectively.

On to `CCCN(CCCNc1ccnc2cc(Cl)ccc12)Cc1ccccc1O`, for which the IC50 in the test on Plasmodium falciparum [1] was 1.8 nM; in the test on Plasmodium falciparum [2], 0.65 nM.

Take `CCCN(CCCCNc1ccnc2cc(Cl)ccc12)Cc1cccs1`: the half-inhibitory concentration (IC50) was 22 nM in the test on Plasmodium falciparum [1] and 7.2 nM with Plasmodium falciparum [2].

In the case of `CCCN(CCCNc1ccnc2cc(Cl)ccc12)Cc1ccco1`, the IC50 with Plasmodium falciparum [1] was found to be 33 nM; with Plasmodium falciparum [2], 12.2 nM.

On to `CCCN(CCCCNc1ccnc2cc(Cl)ccc12)Cc1ccco1`, for which the values for the half-inhibitory concentration (IC50) in the test on Plasmodium falciparum [1] and in the test on Plasmodium falciparum [2] were 4 nM and 3.1 nM, respectively.

`CCCN(CCCCNc1ccnc2cc(Cl)ccc12)Cc1ccc(C)o1`: the half-maximal inhibitory concentration (IC50) in the test on Plasmodium falciparum [1] is 30.2 nM; in the test on Plasmodium falciparum [2], 7.4 nM.

For `CCCN(CCCNc1ccnc2cc(Cl)ccc12)Cc1cccs1`, the IC50 was found to be 140 nM in the test with Plasmodium falciparum [1] and 32.1 nM in the test on Plasmodium falciparum [2].

For the compound `CCCN(CCCCNc1ccnc2cc(Cl)ccc12)Cc1cccc(OC)c1O`, the half-maximal inhibitory concentration (IC50) in the test on Plasmodium falciparum [1] was found to be 4.3 nM; in the test with Plasmodium falciparum [2], 1 nM.

`CCCN(CCCNc1ccnc2cc(Cl)ccc12)Cc1cccc(F)c1O`: the half-inhibitory concentration (IC50) with Plasmodium falciparum [1] was found to be 2.6 nM; in the test with Plasmodium falciparum [2] it was 0.98 nM.

Turning to `CCCN(CCCCNc1ccnc2cc(Cl)ccc12)Cc1c(F)cccc1OC`, the IC50 in the test with Plasmodium falciparum [1] stood at 11.2 nM; with Plasmodium falciparum [2] it was 10 nM.

Consider `CCCN(CCCCNc1ccnc2cc(Cl)ccc12)Cc1cccc2c1OCO2`, for which the IC50 in the test with Plasmodium falciparum [1] came to 23 nM; in the test with Plasmodium falciparum [2], 4.2 nM.

For the compound `CCCN(CCCNc1ccnc2cc(Cl)ccc12)Cc1cc(F)ccc1OC`, in the test on Plasmodium falciparum [2], the half-inhibitory concentration (IC50) amounted to 5.2 nM.

In the case of `CCCN(CCCCNc1ccnc2cc(Cl)ccc12)Cc1ccccc1O`, the IC50 was found to be 20 nM in the test on Plasmodium falciparum [1] and 7 nM with Plasmodium falciparum [2].

For the compound `CCCN(CCCCNc1ccnc2cc(Cl)ccc12)Cc1ccc(Cl)o1`, the 50% inhibitory concentration (IC50) is 6 nM in the test on Plasmodium falciparum [1] and 4.3 nM in the test on Plasmodium falciparum [2].

In the case of `CCCN(CCCNc1ccnc2cc(Cl)ccc12)Cc1cc(O)ccc1O`, the figures for the IC50 in the test with Plasmodium falciparum [1] and with Plasmodium falciparum [2] were 22.5 nM and 2.9 nM, respectively.

For the compound `CCCN(CCCCNc1ccnc2cc(Cl)ccc12)Cc1cccc(F)c1O`, the IC50 in the test with Plasmodium falciparum [1] was 4.6 nM; with Plasmodium falciparum [2] it was 1.4 nM.

Regarding `CCCN(CCCCNc1ccnc2cc(Cl)ccc12)Cc1cc(OC(F)(F)F)ccc1O`, the IC50 in the test on Plasmodium falciparum [1] amounted to 5.9 nM; in the test with Plasmodium falciparum [2], 2.4 nM.
